Data set [1] in a line: Dose elevating electroshock induced seizure by 20% in CF1 mice after ip administration. It counts as functional, Mus musculus. Summed up:
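In CF1 male mice (ca. 24–34 g), compound was given ip in 0.5% methylcellulose. The current giving hind limb extension in 50% of mice was found by the up-and-down method, with 15–25 mice per group and a vehicle control group run with each experimental group. At least three doses were tested. The dose raising threshold current by 20% was taken from a plot of dose against % threshold increase.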

Data set [2] is described as follows: Dose protecting 50% of the mice from tonic hind limb extension at the time of […] after ip administration. It counts as functional. The conditions noted are these: Mus musculus, Hindlimb. Summed up:
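Phase II quantification in CF1 male mice (ca. 24–34 g), dosing ip or po in 0.5% methylcellulose suspension. ED50 is protection from tonic hind limb extension in MES. TD50 is rotorod neurotoxicity. Both were read at time of peak effect and derived by Litchfield–Wilcoxon with 95% confidence limits.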

Data set [3] in a line: Antiepileptic activity in male CF1 mice 30 min after administration measured in subcutaneous pentylenetetrazole (scMet) test at a dose of 300 mg/kg (no. of animals treated /protected); activity value is 0/1. It is filed as functional, Mus musculus.
Data set [4] is described as follows: Antiepileptic activity in male CF1 mice 30 min after administration measured in maximum electroshock seizure(MES) test at a dose of 300 mg/kg (no. of animals treated /protected); activity value is 0/1. It is filed as functional, Mus musculus.
Data set [5] in a line: Time of peak anticonvulsant effect in CF1 MICE after ip administration. It counts as functional, Mus musculus. In outline:
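Male CF1 mice (ca. 24–34 g), compound in 0.5% methylcellulose suspension given ip or po; time (h) at which MES protection (against tonic hind limb extension) peaked was recorded and used for ED50 determination.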

A short description of data set [6]: Antiepileptic activity in male CF1 mice 4 hr after administration measured in maximum electroshock seizure(MES) test at a dose of 300 mg/kg (no. of animals treated /protected); activity value is 1/1. It is filed as functional, Mus musculus.
Data set [7] in a line: Antiepileptic activity in male CF1 mice 4 hr after administration measured in neurological toxicity (Tox) test at a dose of 300 mg/kg (no. of animals treated /protected); activity value is 0/4. It is filed as functional, Mus musculus.
Data set [8] is described as follows: Antiepileptic activity in male CF1 mice 4 hr after administration measured in subcutaneous pentylenetetrazole (scMet) test at a dose of 300 mg/kg (no. of animals treated /protected); activity value is 0/1. It counts as functional, Mus musculus.
Data set [9] in a line: Dose at which anticonvulsant activity was observed in mice. It counts as functional, Mus musculus.
Data set [10] can be described thus: Antiepileptic activity in male CF1 mice 30 min after administration measured in neurological toxicity (Tox) test at a dose of 300 mg/kg (no. of animals treated /protected); activity value is 0/8. It counts as functional, Mus musculus.
Data set [11] is described as follows: Antiepileptic activity in male CF1 mice 0.25 hr after oral administration measured in maximum electroshock seizure(MES) test at a dose of 50 mg/kg (no. of animals treated /protected); activity value is 2/4. It is filed as functional, Mus musculus.
Data set [12] is described as follows: Antiepileptic activity in male CF1 mice 0.25 hr after oral administration measured in neurological toxicity (Tox) test at a dose of 50 mg/kg (no. of animals treated /protected); activity value is 0/4. It is filed as functional, Mus musculus.
Data set [13] is described as follows: Antiepileptic activity in male CF1 mice 0.5 hr after oral administration measured in maximum electroshock seizure(MES) test at a dose of 50 mg/kg (no. of animals treated /protected); activity value is 4/4. It counts as functional, Mus musculus.
Data set [14] in a line: Antiepileptic activity in male CF1 mice 0.5 hr after oral administration measured in neurological toxicity (Tox) test at a dose of 50 mg/kg (no. of animals treated /protected); activity value is 0/4. It is filed as functional, Mus musculus.
A short description of data set [15]: Antiepileptic activity in male CF1 mice 1 hr after oral administration measured in maximum electroshock seizure(MES) test at a dose of 50 mg/kg (no. of animals treated /protected); activity value is 3/4. It is filed as functional, Mus musculus.
A short description of data set [16]: Antiepileptic activity in male CF1 mice 1 hr after oral administration measured in neurological toxicity (Tox) test at a dose of 50 mg/kg (no. of animals treated /protected); activity value is 0/4. It is filed as functional, Mus musculus.
The nature of data set [17]: Antiepileptic activity in male CF1 mice 2 hr after oral administration measured in maximum electroshock seizure(MES) test at a dose of 50 mg/kg (no. of animals treated /protected); activity value is 2/4. It is filed as functional, Mus musculus.
Data set [18] in a line: Antiepileptic activity in male CF1 mice 2 hr after oral administration measured in neurological toxicity (Tox) test at a dose of 50 mg/kg (no. of animals treated /protected); activity value is 0/4. It is filed as functional, Mus musculus.
Data set [19] in a line: Antiepileptic activity in male CF1 mice 4 hr after oral administration measured in maximum electroshock seizure(MES) test at a dose of 50 mg/kg (no. of animals treated /protected); activity value is 2/4. It is filed as functional, Mus musculus.
The nature of data set [20]: Antiepileptic activity in male CF1 mice 4 hr after oral administration measured in neurological toxicity (Tox) test at a dose of 50 mg/kg (no. of animals treated /protected); activity value is 0/4. It is filed as functional, Mus musculus.
The nature of data set [21]: Oral dose producing neurotoxic effects in 50% of rats. It is filed as ADME, organism-based. The conditions noted are these: rat, in vivo. Summed up:
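Phase VI screen in male Sprague-Dawley rats dosed orally. MES protection and rotorod toxicity were scored as animals responding over animals tested at 0.25, 0.5, 1, 2 and 4 h.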

Data set [22] in a line: Protective index was measured as TD50/ED50 in rat on oral administration. It counts as ADME, organism-based. The conditions noted are these: in vivo, read-out: PI.

The ED50 is the dose at which the effect has come halfway, by size or by number of responders. As usually defined, the TD50 is the 50% point of the dose-response relation for the toxic effect studied.

For `COC(=O)C1C(=O)C=C(NCc2ccc(F)cc2)CC1C` (configuration not stated), the Dose in data set [1] is 10 mg/kg; in data set [9], above 100 mg/kg. The compound further returned an ED50 in data set [2] of 159 mg/kg. For the same compound, the Activity in data set [3] is reported as 0; in data set [4], 0; in [6] it was 1; in data set [7] it was 0; in data set [8], 0; in [10] it was 0. The Activity in [11] is reported as 2; in [12], 0; in data set [13] it was 4; in data set [14], 0; in [15], 3; in [16] it was 0. For the same compound, the Activity in data set [17] is 2; in [18], 0; in data set [19], 2; in [20], 0. Moreover, the TPE in data set [5] is recorded as 0.5. In data set [21], this compound yielded a TD50 above 230 mg/kg. Also, in data set [22], the selectivity ratio is 4.7.
